Test results: ChEMBL document CHEMBL4251752, “Integrated Strategy for Lead Optimization Based on Fragment Growing: The Diversity-Oriented-Target-Focused-Synthesis Approach” (J Med Chem, 2018)

Experiments:
[1] = biological target: T1, Bromodomain-containing protein 4 (Homo sapiens, UniProt O60885); experiment: Inhibition of TEV cleavage site-fused-GST tagged BRD4(BD1) (unknown origin) using SGRGK(Ac)CGK(Ac)-GLGK(Ac)GGAK(Ac)RHRKVG-peptide after 3 hrs by HTRF assay
Method in brief: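 GST-BRD4(BD1) purified on glutathione resin and by size exclusion; tetra-acetylated H4 peptide as ligand. Buffer 50 mM HEPES pH 7.5, 400 mM KF, 0.1% BSA, 0.5% DMSO final; 3 h at room temperature.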

[2] = biological target: T1, Bromodomain-containing protein 4; experiment: Binding affinity to TEV cleavage site-fused-His-tagged BRD4(BD1) (unknown origin) assessed as change in melting temperature at 10 uM by RT-PCR based thermal shift assay
Method in brief: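 His-tag removed by TEV cleavage before use; protein 2 μM final, compound 10 μM final (0.1% or 0.5% DMSO), thermal shift dye 1:1000, in 10 mM HEPES pH 7.5, 500 mM NaCl. After 1 min equilibration at 25 °C, heated 25–70 °C in 0.5 °C steps (25 s each); Tm from fluorescence melt curves, run in triplicate; ΔTm reported.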

[3] = biological target: T1, Bromodomain-containing protein 4; experiment: Binding affinity to TEV cleavage site-fused-His-tagged BRD4(BD1) (unknown origin) by isothermal-titration calorimetry
Method in brief: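 BRD4(BD1) with His-tag cleaved by TEV, DTT removed, dialysed into 10 mM HEPES pH 7.5, 150 mM NaCl; compounds diluted in the final dialysate. Reverse titration (protein in syringe, ligand in cell), 13 injections at 15 or 25 °C, in triplicate. Data fitted to a one-site model for KD and ΔH; ΔG and TΔS derived from these.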

CCn1cnc2c1c(=O)[nH]c(=O)n2Cc1ccc(CNS(=O)(=O)c2ccc(OCc3ccccc3)cc2)cc1
IC50 [1]: 631 nM
ΔTm [2]: 3.5 °C
Kd [3]: 590 nM

CCn1cnc2c1c(=O)[nH]c(=O)n2Cc1ccc(CNS(=O)(=O)c2ccc(C)cc2)cc1
IC50 [1]: 631 nM
ΔTm [2]: 3 °C
Kd [3]: 770 nM

CCn1cnc2c1c(=O)[nH]c(=O)n2Cc1ccc(CNS(=O)(=O)c2ccc3oncc3c2)cc1
IC50 [1]: 2000 nM

CCn1cnc2c1c(=O)[nH]c(=O)n2Cc1ccc(CNS(=O)(=O)c2ccc(OC)cc2)cc1
IC50 [1]: 794 nM
ΔTm [2]: 2.63 °C
Kd [3]: 540 nM

CCn1cnc2c1c(=O)[nH]c(=O)n2Cc1ccc(CNS(=O)(=O)CCN2CCOCC2)cc1
IC50 [1]: 5010 nM

CCn1cnc2c1c(=O)[nH]c(=O)n2Cc1ccc(CNS(=O)(=O)c2ccc(Oc3ccccc3)cc2)cc1
IC50 [1]: 316 nM
ΔTm [2]: 3.13 °C
Kd [3]: 360 nM

CCn1cnc2c1c(=O)[nH]c(=O)n2Cc1ccc(CNS(=O)(=O)c2ccc3c(c2)n(C)c(=O)n3C)cc1
IC50 [1]: 794 nM
ΔTm [2]: 2.13 °C
Kd [3]: 860 nM

CCn1cnc2c1c(=O)[nH]c(=O)n2Cc1ccc(CNS(=O)(=O)c2ccc3c(c2)CCCC(=O)N3)cc1
ΔTm [2]: 3.88 °C
Kd [3]: 190 nM

CCn1cnc2c1c(=O)[nH]c(=O)n2Cc1ccc(CN)cc1
IC50 [1]: 25100 nM

CCn1cnc2c1c(=O)[nH]c(=O)n2Cc1ccc(CNS(=O)(=O)c2cnn(-c3ccccc3)c2)cc1
IC50 [1]: 501 nM
ΔTm [2]: 3.38 °C
Kd [3]: 410 nM

CCn1cnc2c1c(=O)[nH]c(=O)n2Cc1ccc(CNS(=O)(=O)c2ccc(-c3ccccc3)cc2)cc1
IC50 [1]: 398 nM
ΔTm [2]: 1.5 °C

CCn1cnc2c1c(=O)[nH]c(=O)n2Cc1ccc(CNS(=O)(=O)CCc2ccccc2)cc1
IC50 [1]: 1580 nM

CCn1cnc2c1c(=O)[nH]c(=O)n2Cc1ccc(CNS(=O)(=O)c2cccc(-c3ccccc3)c2)cc1
IC50 [1]: 501 nM
ΔTm [2]: 3.25 °C
Kd [3]: 890 nM

CCn1cnc2c1c(=O)[nH]c(=O)n2Cc1ccc(CNS(=O)(=O)c2cc(-c3ccno3)ccc2C)cc1
IC50 [1]: 1260 nM

CCn1cnc2c1c(=O)[nH]c(=O)n2Cc1ccc(CNS(=O)(=O)c2ccc3c(c2)CCC(=O)N3)cc1
IC50 [1]: 398 nM
ΔTm [2]: 3 °C
Kd [3]: 310 nM
